This is an account of results in ChEMBL document CHEMBL1124944, “Synthesis and in vitro evaluation of some modified 4-thiopyrimidine nucleosides for prevention or reversal of AIDS-associated neurological disorders” (J Med Chem, 1990).

In assay [1] the test system is CCRF-CEM. Put plainly: Concentration of the drug resulting in 50% growth inhibition of normal, uninfected cells against HIV-1 replication in CEM cells. Type of assay: functional, cell-based. Particulars: Homo sapiens. In a few lines: (§1)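 NCI cytoprotection screen: HIV added at low amounts to T4 lymphoid cells (MT-2 or CEM), allowing at least two complete replication cycles to produce cell killing. […] An AZT-treated positive control was run alongside under identical conditions.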

The subject of assay [2] is CCRF-CEM. Briefly: Concentration of the drug resulting in 50% reduction of the viral cytopathic effect against HIV-1 replication in CEM cells. Type of assay: functional, cell-based. Particulars: Homo sapiens. In a few lines: as §1
In general terms: Protection from cytopathic effect is a common read-out in antiviral testing.

Assay [3] in a line: Ratio of PNS to the PN (Partition coefficient ratio between thio analogue to its oxo analogue). In short, it runs like this:
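Partitioning was between equal volumes of 1-octanol and 100 mM sodium phosphate pH 7.0. Phases were separated by centrifugation and each phase was quantified by UV absorbance at a wavelength chosen from spectra. The ratio is the thio analogue's partition coefficient over that of its oxo parent.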

Assay [4] has as its system MT2. Put plainly: Concentration of the drug resulting in 50% reduction of the viral cytopathic effect against HIV-1 replication in MT-2 cells. Type of assay: functional, cell-based. Particulars: Homo sapiens. In short, it runs like this:
as §1

The test system of assay [5] is MT2. Put plainly: Concentration of the drug resulting in 50% growth inhibition of normal, uninfected cells against HIV-1 replication in MT-2 cells. Type of assay: functional, cell-based. Particulars: Homo sapiens. In short, it runs like this: as §1
In assay [6] the target is Deoxycytidine kinase (Homo sapiens, UniProt P27707). Briefly: Inhibitory affect against rabbit deoxycytidine kinase and represented as molt/4F kinase. Particulars: target entry is the homologue from another species. Details: species or system Oryctolagus cuniculus.
Chain of Deoxycytidine kinase (P27707 whole entry): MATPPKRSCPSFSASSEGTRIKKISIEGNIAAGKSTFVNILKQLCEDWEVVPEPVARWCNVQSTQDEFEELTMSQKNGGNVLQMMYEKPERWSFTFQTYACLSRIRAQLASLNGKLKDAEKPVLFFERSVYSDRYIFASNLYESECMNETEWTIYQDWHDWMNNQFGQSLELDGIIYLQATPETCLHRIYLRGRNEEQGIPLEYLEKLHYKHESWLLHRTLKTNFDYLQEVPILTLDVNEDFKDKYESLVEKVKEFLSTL

For `Cc1cn([C@H]2C=C[C@@H](CO)O2)c(=O)[nH]c1=S`, the 50% inhibitory concentration (IC50) (usually the midpoint of a concentration-inhibition curve) was more than 430 µM in assay [1] and more than 80 µM in assay [5]. For the same compound, the values for the EC50 in assay [2] and in assay [4] were 39 µM and 27 µM, respectively. The P ratio in assay [3] came to 5.39.

Regarding `Cc1cn([C@H]2C=C[C@@H](CO)O2)c(=O)[nH]c1=O` [STAVUDINE], the figures for the IC50 in assay [1] and in assay [5] were 235 µM and 71 µM, respectively. The EC50 (usually the concentration that produces a half-maximal response) in assay [2] amounted to 0.8 µM; in assay [4], 2 µM.

Regarding `O=c1[nH]c(=S)ccn1[C@H]1C=C[C@@H](CO)O1`, the P ratio in assay [3] was determined as 1.23.

For `Nc1ccn([C@H]2C=C[C@@H](CO)O2)c(=O)n1`, the affinity in assay [6] corresponds to a Ki of 4600 µM. That is a millimolar value.

Take `O=c1[nH]c(=S)ccn1[C@H]1CC[C@@H](CO)O1`: the P ratio in assay [3] was determined as 1.56.

Turning to `Cc1cn([C@H]2C[C@H](N=[N+]=[N-])[C@@H](CO)O2)c(=O)[nH]c1=S`, in assay [3], the P ratio was 6.99.

For the compound `Cc1cn([C@H]2CC[C@@H](CO)O2)c(=O)[nH]c1=S`, the IC50 in assay [1] was 93 µM; in assay [5], 90 µM. Besides, the values for the half-maximal effective concentration (EC50) in assay [2] and in assay [4] were 31 µM and 39 µM, respectively. For the same compound, the P ratio in assay [3] is 6.41.

On to `Cc1cn([C@H]2C[C@H](N=[N+]=[N-])[C@@H](CO)O2)c(=O)[nH]c1=O` [ZIDOVUDINE], for which the IC50 in assay [1] was more than 100 µM; in assay [5], more than 970 µM. The EC50 in assay [2] came out at 0.00032 µM; in assay [4], 0.18 µM.
